According to article PMC9486889 (Japanese Journal of Clinical Oncology, 2022):

Test: Phase I dose-escalation: DLT/MTD and treatment-emergent adverse events
Assay type: in vivo, Japanese patients
Procedure, shortened: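 Open-label, non-randomized 3+3 dose escalation, starting at 30 mg oral BIW with planned escalation to 50 mg, in continuous 4-week cycles. The DLT window was 28 days from first dose. DLTs were grade 4 hematologic toxicity, grade ≥3 febrile neutropenia, grade 3 thrombocytopenia with significant bleeding, other grade ≥3 non-hematologic toxicity, or troponin rising on 3 consecutive days. AEs were coded by MedDRA 19.1 and graded by CTCAE 4.03.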

Nc1cc(F)ccc1NC(=O)c1ccc(CNC(=O)/C=C/c2cccnc2)cc1 [HBI-8000, tucidinostat]
Grade 3: Number of patients with at least one TEAE (30 mg BIW (N = 7)): 5 (71.4) n (%) | Grade 3 TEAE: Abdominal pain (30 mg BIW (N = 7)): 0 (0) n (%) | Grade 3 TEAE: Alanine aminotransferase increased (30 mg BIW (N = 7)): 0 (0) n (%) | Grade 3 TEAE: Anaemia (30 mg BIW (N = 7)): 1 (14.3) n (%) | Grade 3 TEAE: Blood creatine phosphokinase increased (30 mg BIW (N = 7)): 1 (14.3) n (%) | Grade 3 TEAE: Enterocolitis (30 mg BIW (N = 7)): 0 (0) n (%) | Grade 3 TEAE: Erythema multiforme (30 mg BIW (N = 7)): 0 (0) n (%) | Grade 3 TEAE: Erythema nodosum (30 mg BIW (N = 7)): 0 (0) n (%) | Grade 3 TEAE: Hyperglycaemia (30 mg BIW (N = 7)): 0 (0) n (%) | Grade 3 TEAE: Hypertriglyceridaemia (30 mg BIW (N = 7)): 0 (0) n (%) | Grade 3 TEAE: Lymphocyte count decreased (30 mg BIW (N = 7)): 1 (14.3) n (%) | Grade 3 TEAE: Neutropenia (30 mg BIW (N = 7)): 1 (14.3) n (%) | Grade 3 TEAE: Parkinsonism (30 mg BIW (N = 7)): 1 (14.3) n (%) | Grade 3 TEAE: Pyrexia (30 mg BIW (N = 7)): 0 (0) n (%) | Grade 3 TEAE: Rash generalized (30 mg BIW (N = 7)): 1 (14.3) n (%) | Grade 3 TEAE: Thrombocytopenia (30 mg BIW (N = 7)): 0 (0) n (%) | Grade 4: Number of patients with at least one TEAE (30 mg BIW (N = 7)): 0 (0) n (%) | Grade 4 TEAE: Abdominal pain (30 mg BIW (N = 7)): 0 (0) n (%) | Grade 4 TEAE: Alanine aminotransferase increased (30 mg BIW (N = 7)): 0 (0) n (%) | Grade 4 TEAE: Anaemia (30 mg BIW (N = 7)): 0 (0) n (%) | Grade 4 TEAE: Blood creatine phosphokinase increased (30 mg BIW (N = 7)): 0 (0) n (%) | Grade 4 TEAE: Enterocolitis (30 mg BIW (N = 7)): 0 (0) n (%) | Grade 4 TEAE: Erythema multiforme (30 mg BIW (N = 7)): 0 (0) n (%) | Grade 4 TEAE: Erythema nodosum (30 mg BIW (N = 7)): 0 (0) n (%) | Grade 4 TEAE: Hyperglycaemia (30 mg BIW (N = 7)): 0 (0) n (%) | Grade 4 TEAE: Hypertriglyceridaemia (30 mg BIW (N = 7)): 0 (0) n (%) | Grade 4 TEAE: Lymphocyte count decreased (30 mg BIW (N = 7)): 0 (0) n (%) | Grade 4 TEAE: Neutropenia (30 mg BIW (N = 7)): 0 (0) n (%) | Grade 4 TEAE: Neutrophil count decreased (30 mg BIW (N = 7)): 0 (0) n (%) | Grade 4 TEAE: Parkinsonism (30 mg BIW (N = 7)): 0 (0) n (%) | Grade 4 TEAE: Pyrexia (30 mg BIW (N = 7)): 0 (0) n (%) | Grade 4 TEAE: Rash generalized (30 mg BIW (N = 7)): 0 (0) n (%) | Grade 4 TEAE: Thrombocytopenia (30 mg BIW (N = 7)): 0 (0) n (%) | Grade 4 TEAE: White blood cell count decreased (30 mg BIW (N = 7)): 0 (0) n (%) | Number of patients with at least one related TEAE (30 mg BIW (N = 7)): 6 (85.7) n (%) | TEAE: Abdominal pain (30 mg BIW (N = 7)): 1 (14.3) n (%) | TEAE: Anaemia (30 mg BIW (N = 7)): 5 (71.4) n (%) | TEAE: Back pain (30 mg BIW (N = 7)): 0 (0) n (%) | TEAE: C-reactive protein increased (30 mg BIW (N = 7)): 1 (14.3) n (%) | TEAE: Decreased appetite (30 mg BIW (N = 7)): 1 (14.3) n (%) | TEAE: Diarrhoea (30 mg BIW (N = 7)): 3 (42.9) n (%) | TEAE: Dysgeusia (30 mg BIW (N = 7)): 2 (28.6) n (%) | TEAE: Fatigue (30 mg BIW (N = 7)): 3 (42.9) n (%) | TEAE: Headache (30 mg BIW (N = 7)): 1 (14.3) n (%) | TEAE: Hypertriglyceridaemia (30 mg BIW (N = 7)): 1 (14.3) n (%) | TEAE: Hyperuricaemia (30 mg BIW (N = 7)): 2 (28.6) n (%) | TEAE: Hypocalcaemia (30 mg BIW (N = 7)): 0 (0) n (%) | TEAE: Hypokalaemia (30 mg BIW (N = 7)): 2 (28.6) n (%) | TEAE: Insomnia (30 mg BIW (N = 7)): 1 (14.3) n (%) | TEAE: Nasopharyngitis (30 mg BIW (N = 7)): 0 (0) n (%) | TEAE: Nausea (30 mg BIW (N = 7)): 1 (14.3) n (%) | TEAE: Neutropenia (30 mg BIW (N = 7)): 1 (14.3) n (%) | TEAE: Neutrophil count decreased (30 mg BIW (N = 7)): 2 (28.6) n (%) | TEAE: Platelet count decreased (30 mg BIW (N = 7)): 3 (42.9) n (%) | TEAE: Pyrexia (30 mg BIW (N = 7)): 1 (14.3) n (%) | TEAE: Thrombocytopenia (30 mg BIW (N = 7)): 2 (28.6) n (%) | TEAE: Weight decreased (30 mg BIW (N = 7)): 1 (14.3) n (%) | TEAE: White blood cell count decreased (30 mg BIW (N = 7)): 3 (42.9) n (%) | TEAEs that led to dose reduction or dose delay (30 mg BIW cohort): four | TEAEs that led to treatment discontinuation (30 mg BIW cohort): two | Dose-limiting toxicities (30 mg BIW cohort, six patients assessed, Cycle 1): no dose-limiting toxicitys | Grade 3: Number of patients with at least one TEAE (40 mg BIW (N = 7)): 4 (57.1) n (%) | Grade 3 TEAE: Abdominal pain (40 mg BIW (N = 7)): 1 (14.3) n (%) | Grade 3 TEAE: Alanine aminotransferase increased (40 mg BIW (N = 7)): 1 (14.3) n (%) | Grade 3 TEAE: Anaemia (40 mg BIW (N = 7)): 0 (0) n (%) | Grade 3 TEAE: Blood creatine phosphokinase increased (40 mg BIW (N = 7)): 0 (0) n (%) | Grade 3 TEAE: Enterocolitis (40 mg BIW (N = 7)): 1 (14.3) n (%) | Grade 3 TEAE: Erythema multiforme (40 mg BIW (N = 7)): 1 (14.3) n (%) | Grade 3 TEAE: Erythema nodosum (40 mg BIW (N = 7)): 1 (14.3) n (%) | Grade 3 TEAE: Hyperglycaemia (40 mg BIW (N = 7)): 1 (14.3) n (%) | Grade 3 TEAE: Hypertriglyceridaemia (40 mg BIW (N = 7)): 1 (14.3) n (%) | Grade 3 TEAE: Lymphocyte count decreased (40 mg BIW (N = 7)): 0 (0) n (%) | Grade 3 TEAE: Neutropenia (40 mg BIW (N = 7)): 0 (0) n (%) | Grade 3 TEAE: Neutrophil count decreased (40 mg BIW (N = 7)): 0 (0) n (%) | Grade 3 TEAE: Parkinsonism (40 mg BIW (N = 7)): 0 (0) n (%) | Grade 3 TEAE: Pyrexia (40 mg BIW (N = 7)): 1 (14.3) n (%) | Grade 3 TEAE: Rash generalized (40 mg BIW (N = 7)): 0 (0) n (%) | Grade 3 TEAE: Thrombocytopenia (40 mg BIW (N = 7)): 2 (28.6) n (%) | Grade 3 TEAE: White blood cell count decreased (40 mg BIW (N = 7)): 1 (14.3) n (%) | Grade 4: Number of patients with at least one TEAE (40 mg BIW (N = 7)): 2 (28.6) n (%) | Grade 4 TEAE: Abdominal pain (40 mg BIW (N = 7)): 0 (0) n (%) | Grade 4 TEAE: Alanine aminotransferase increased (40 mg BIW (N = 7)): 0 (0) n (%) | Grade 4 TEAE: Anaemia (40 mg BIW (N = 7)): 0 (0) n (%) | Grade 4 TEAE: Blood creatine phosphokinase increased (40 mg BIW (N = 7)): 0 (0) n (%) | Grade 4 TEAE: Enterocolitis (40 mg BIW (N = 7)): 0 (0) n (%) | Grade 4 TEAE: Erythema multiforme (40 mg BIW (N = 7)): 0 (0) n (%) | Grade 4 TEAE: Erythema nodosum (40 mg BIW (N = 7)): 0 (0) n (%) | Grade 4 TEAE: Hyperglycaemia (40 mg BIW (N = 7)): 0 (0) n (%) | Grade 4 TEAE: Hypertriglyceridaemia (40 mg BIW (N = 7)): 0 (0) n (%) | Grade 4 TEAE: Lymphocyte count decreased (40 mg BIW (N = 7)): 0 (0) n (%) | Grade 4 TEAE: Neutropenia (40 mg BIW (N = 7)): 2 (28.6) n (%) | Grade 4 TEAE: Neutrophil count decreased (40 mg BIW (N = 7)): 0 (0) n (%) | Grade 4 TEAE: Parkinsonism (40 mg BIW (N = 7)): 0 (0) n (%) | Grade 4 TEAE: Pyrexia (40 mg BIW (N = 7)): 0 (0) n (%) | Grade 4 TEAE: Rash generalized (40 mg BIW (N = 7)): 0 (0) n (%)
